Key:
[1] = Drug evaluation at the dose of 20 mg/kg by calculating fluid weight; 2/2.5; format: functional, Mus musculus
Summary of the method: (§1)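 EAC cells drawn from Swiss mouse bearing a 10–20 day tumor, diluted and counted; Swiss mice (18–20 g) inoculated ip with 1 × 10⁶ cells in 0.2 mL on day 0. Dosing ip once daily on days 1–7, in normal saline with 10% propylene glycol; controls given vehicle. Five animals per dose group. Tumor cell counts and ascitic fluid weight compared, treated (T) vs control (C).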

[2] = Effect on the survival of mice bearing ascites tumor at the dose of 20 mg/kg; format: functional, Mus musculus
Summary of the method: (§2)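 Swiss mice (18–20 g) inoculated ip on day 0 with 1 × 10⁶ EAC cells drawn from a 10–20 day donor tumor. Compounds homogenized in normal saline with 10% propylene glycol and given ip starting 24 h later, as single dose or daily for 7 days. Five mice per dose; vehicle-only controls. Survival read as median survival time (days).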

[3] = Effect on the survival of mice bearing ascites tumor in percent controls at the dose of 210 mg/kg; format: functional, Mus musculus
Summary of the method: (§3)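 Swiss mice inoculated ip with 1 × 10⁶ EAC cells, then treated ip with compound in saline/10% propylene glycol, single dose or 7 daily doses, starting 24 h later. Five mice per dose; vehicle controls. Treated median survival time expressed as percent of control; >125 counted active.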

[4] = Effect on the survival of mice bearing ascites tumor at the dose of 210 mg/kg; format: functional, Mus musculus; summary of the method: as §2
[5] = Effect on the survival of mice bearing ascites tumor in extremes treated at the dose of 140 mg/kg; format: functional, Mus musculus
Summary of the method: (§4)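 EAC-bearing Swiss mice given ip compound in saline/10% propylene glycol, single dose or daily for 7 days, starting 24 h after ip inoculation of 1 × 10⁶ cells. Five mice per dose; vehicle controls. Value is the range (shortest to longest) of survival days in the treated group.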

L1210 [6] = test: (§5) Effect on L1210/0 cells in culture; format: functional, cell-based; conditions: Mus musculus
Summary of the method: (§6)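 Murine L1210/0 leukemia and human CCRF-CEM lymphoblastoid cells incubated at 37 °C for 48 h over a range of compound concentrations. Growth inhibition read as IC50 (μM).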

[7] = Effect on the survival of mice bearing ascites tumor at the dose of 140 mg/kg; format: functional, Mus musculus; summary of the method: as §2
[8] = Percent inhibition of ascites cell at the dose of 20 mg/kg; format: functional; conditions: Mus musculus; summary of the method: as §1
CCRF-CEM [9] = test: Effect on CCRF-CEM cells (human lymphoblastoid cells) in culture; format: functional, cell-based; summary of the method: as §6
[10] = Effect on the survival of mice bearing ascites tumor in extremes treated at the dose of 20 mg/kg; format: functional, Mus musculus; summary of the method: as §4
[11] = Effect on the survival of mice bearing ascites tumor in percent controls at the dose of 30 mg/kg; format: functional, Mus musculus; summary of the method: as §3
[12] = Effect on the survival of mice bearing ascites tumor in percent controls at the dose of 140 mg/kg; format: functional, Mus musculus; summary of the method: as §3
[13] = Effect on the survival of mice bearing ascites tumor at the dose of 30 mg/kg; format: functional, Mus musculus; summary of the method: as §2
[14] = Effect on the survival of mice bearing ascites tumor in extremes treated at the dose of 30 mg/kg; format: functional, Mus musculus; summary of the method: as §4
[15] = Drug evaluation at the dose of 20 mg/kg by counting the average ascites cells number; 100/123; format: functional, Mus musculus; summary of the method: as §1
[16] = Percent inhibition of ascitic fluid at the dose of 20 mg/kg; format: functional; conditions: Mus musculus; summary of the method: as §1
[17] = Effect on the survival of mice bearing ascites tumor in percent controls at the dose of 20 mg/kg; format: functional, Mus musculus; summary of the method: as §3
[18] = Effect on the survival of mice bearing ascites tumor in extremes treated at the dose of 210 mg/kg; format: functional, Mus musculus; summary of the method: as §4
[19] = Drug evaluation at the dose of 20 mg/kg by calculating fluid weight; 0.8/2; format: functional, Mus musculus; summary of the method: as §1
[20] = Drug evaluation at the dose of 20 mg/kg by counting the average ascites cells number; 35/150; format: functional, Mus musculus; summary of the method: as §1
CCRF-CEM [21] = test: (§7) Effect on CCRF-CEM cells in culture; format: functional, cell-based; conditions: Homo sapiens; summary of the method: as §6
L1210 [22] = test: Effect on L1210/0 cells (mouse leukemia cells) in culture
[23] = Effect on the survival of mice bearing ascites tumor in extremes treated at the dose of 10 mg/kg; format: functional, Mus musculus; summary of the method: as §4
[24] = Effect on the survival of mice bearing ascites tumor in extremes treated at the dose of 70 mg/kg; format: functional, Mus musculus; summary of the method: as §4
[25] = Effect on the survival of mice bearing ascites tumor in percent controls at the dose of 70 mg/kg; format: functional, Mus musculus; summary of the method: as §3
[26] = Effect on the survival of mice bearing ascites tumor at the dose of 70 mg/kg; format: functional, Mus musculus; summary of the method: as §2
[27] = Effect on the survival of mice bearing ascites tumor in percent controls at the dose of 10 mg/kg; format: functional, Mus musculus; summary of the method: as §3
[28] = Effect on the survival of mice bearing ascites tumor at the dose of 10 mg/kg; format: functional, Mus musculus; summary of the method: as §2
[29] = Drug evaluation at the dose of 20 mg/kg by counting the average ascites cells number; 59/165; format: functional, Mus musculus; summary of the method: as §1
L1210 [30] = test: as §5; format: functional, cell-based; conditions: Mus musculus; remark: listed apart in the source
Summary of the method: (§8)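 CCRF-CEM human lymphoblastoid or L1210/0 mouse leukemia cells incubated with a range of compound concentrations at 37 °C for 48 h; IC50 (μM) taken from cell growth.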

CCRF-CEM [31] = test: as §7; format: functional, cell-based; conditions: Homo sapiens; summary of the method: as §8; remark: listed apart in the source

| Structure (SMILES) | Survival treated [2] | Controls [3] [%] | Survival treated [4] | Extremes treated [5] | IC50 (L1210 [6]) [nM] | Survival treated [7] | inhibition in vivo at 20 mg/kg [8] [%] | IC50 (CCRF-CEM [9]) [nM] | Extremes treated [10] | Controls [11] [%] | Controls [12] [%] | Survival treated [13] | Extremes treated [14] | inhibition in vivo at 20 mg/kg [16] [%] | Controls [17] [%] | Extremes treated [18] | other results |
| --- | --- | --- | --- | --- | --- | --- | --- | --- | --- | --- | --- | --- | --- | --- | --- | --- | --- |
| COc1ccc(C(=O)C#Cc2cnc(O)nc2O)cc1 | 18 | 127 | 14 | 15 | 2000 | 14 | 19.1 | 2300 | 19 | 109 | 127 | 12 | 13 | 20 | 164 | 16 | T/C [1]: 0.8; T/C [15]: 0.813 |
| O=C(C#Cc1cnc(O)nc1O)c1ccccc1 | 22 | 165 | 21.5 | 39 | 650 | 36.5 | 76 | – | 23 | 134 | 281 | 17.5 | 18 | 60 | 169 | 22 | T/C [19]: 0.4; T/C [20]: 0.233; IC50 (CCRF-CEM [21]): 2000 nM |
| Cc1ccc(C(=O)C#Cc2cnc(O)nc2O)cc1 | 20.5 | – | – | 35 | – | 34.5 | – | 2250 | 23 | – | 300 | – | – | – | 178 | – | IC50 (L1210 [22]): 1900 nM; Extremes treated [23]: 14; Extremes treated [24]: 31; Controls [25]: 260%; Survival treated [26]: 30; Controls [27]: 113%; Survival treated [28]: 13 |
| O=C(C#Cc1cnc(O)nc1O)c1ccccc1Cl | 16.5 | 204 | 26.5 | 18 | 2000 | 16.5 | 64.2 | 2200 | 17 | 142 | 127 | 18.5 | 20 | 37.5 | 127 | 27 | T/C [29]: 0.358 |
| O=c1[nH]cc(F)c(=O)[nH]1 [FLUOROURACIL] | 41 | – | – | 14 | – | 11 | – | – | 45 | – | 92 | – | – | – | 342 | – | IC50 (L1210 [30]): 300 nM; IC50 (CCRF-CEM [31]): 2000 nM |

From ChEMBL document CHEMBL1124844, “Synthesis and biological activities of novel 5-(2-acylethynyl)uracils” (J Med Chem, 1990)
